Laboratory results reported in ChEMBL document CHEMBL4261600 (Eur J Med Chem, 2018).
The source made the active and inactive calls.

How the values were obtained:
[1] = Tmax in Sprague-Dawley rat at 3 mg/kg, iv by LC-MS/MS analysis; type: ADME, organism-based; conditions: in vivo
[2] = target: Serine/threonine-protein kinase Nek2 (Homo sapiens) (UniProt P51955); assay: Binding affinity to wild-type human partial length NEK2 (M1 to K309 residues) expressed in bacterial expression system assessed as remaining unbound target protein level at 1000 nM by Kinomescan method relative to control
Serine/threonine-protein kinase Nek2 (Homo sapiens), sequence (P51955 whole entry, the tested form may be a part): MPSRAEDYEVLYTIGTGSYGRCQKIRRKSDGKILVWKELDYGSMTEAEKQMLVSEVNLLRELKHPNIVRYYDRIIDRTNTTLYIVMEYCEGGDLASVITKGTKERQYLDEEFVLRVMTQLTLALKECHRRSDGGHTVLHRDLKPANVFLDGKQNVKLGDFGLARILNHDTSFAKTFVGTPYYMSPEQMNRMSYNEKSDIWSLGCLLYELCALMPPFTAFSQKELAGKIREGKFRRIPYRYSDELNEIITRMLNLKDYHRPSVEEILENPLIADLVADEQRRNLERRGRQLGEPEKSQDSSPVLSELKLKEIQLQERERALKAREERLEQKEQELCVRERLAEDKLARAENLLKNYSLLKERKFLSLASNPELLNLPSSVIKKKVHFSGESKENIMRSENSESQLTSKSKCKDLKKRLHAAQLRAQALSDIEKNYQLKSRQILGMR

[3] = target: 5'-AMP-activated protein kinase catalytic subunit alpha-1 (Homo sapiens) (UniProt Q13131); assay: Binding affinity to wild-type human partial length AMPK alpha1 (M1 to E306 residues) expressed in bacterial expression system assessed as remaining unbound target protein level at 1000 nM by Kinomescan method relative to control
How it was run: (§1)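 KINOMEscan competition binding profile across a panel of 468 kinases and mutants, with the inhibitor tested at a single concentration of 1 μM. Binding is reported as percent of control, meaning signal relative to a DMSO control.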

[4] = target: Mitogen-activated protein kinase 13 (Homo sapiens) (UniProt O15264); assay: Binding affinity to wild-type human full length p38-delta (M1 to L365 residues) expressed in bacterial expression system assessed as remaining unbound target protein level at 1000 nM by Kinomescan method relative to control
Mitogen-activated protein kinase 13 (Homo sapiens), sequence (O15264 whole entry, the tested form may be a part): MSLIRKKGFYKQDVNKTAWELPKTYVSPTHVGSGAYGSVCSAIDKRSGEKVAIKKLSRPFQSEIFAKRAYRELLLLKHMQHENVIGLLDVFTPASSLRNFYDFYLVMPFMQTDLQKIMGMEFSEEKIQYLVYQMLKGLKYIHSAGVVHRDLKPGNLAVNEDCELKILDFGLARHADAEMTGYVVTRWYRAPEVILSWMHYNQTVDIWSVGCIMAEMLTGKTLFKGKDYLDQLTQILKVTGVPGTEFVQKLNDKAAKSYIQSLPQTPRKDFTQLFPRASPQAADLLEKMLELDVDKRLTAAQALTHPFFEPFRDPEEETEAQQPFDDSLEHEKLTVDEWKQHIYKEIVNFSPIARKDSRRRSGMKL
How it was run: (§2)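 Profiled in a KINOMEscan binding panel with the inhibitor at a single concentration of 1 μM. Binding to each kinase was read out as percent of control, relative to a DMSO control. Strong binders were defined as those with a percent control value below 1.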

[5] = target: SNF-related serine/threonine-protein kinase (Homo sapiens) (UniProt Q9NRH2); assay: Binding affinity to wild-type human partial length SNRK (M1 to E339 residues) expressed in mammalian expression system assessed as remaining unbound target protein level at 1000 nM by Kinomescan method relative to control
SNF-related serine/threonine-protein kinase (Homo sapiens), sequence (Q9NRH2 whole entry, the tested form may be a part): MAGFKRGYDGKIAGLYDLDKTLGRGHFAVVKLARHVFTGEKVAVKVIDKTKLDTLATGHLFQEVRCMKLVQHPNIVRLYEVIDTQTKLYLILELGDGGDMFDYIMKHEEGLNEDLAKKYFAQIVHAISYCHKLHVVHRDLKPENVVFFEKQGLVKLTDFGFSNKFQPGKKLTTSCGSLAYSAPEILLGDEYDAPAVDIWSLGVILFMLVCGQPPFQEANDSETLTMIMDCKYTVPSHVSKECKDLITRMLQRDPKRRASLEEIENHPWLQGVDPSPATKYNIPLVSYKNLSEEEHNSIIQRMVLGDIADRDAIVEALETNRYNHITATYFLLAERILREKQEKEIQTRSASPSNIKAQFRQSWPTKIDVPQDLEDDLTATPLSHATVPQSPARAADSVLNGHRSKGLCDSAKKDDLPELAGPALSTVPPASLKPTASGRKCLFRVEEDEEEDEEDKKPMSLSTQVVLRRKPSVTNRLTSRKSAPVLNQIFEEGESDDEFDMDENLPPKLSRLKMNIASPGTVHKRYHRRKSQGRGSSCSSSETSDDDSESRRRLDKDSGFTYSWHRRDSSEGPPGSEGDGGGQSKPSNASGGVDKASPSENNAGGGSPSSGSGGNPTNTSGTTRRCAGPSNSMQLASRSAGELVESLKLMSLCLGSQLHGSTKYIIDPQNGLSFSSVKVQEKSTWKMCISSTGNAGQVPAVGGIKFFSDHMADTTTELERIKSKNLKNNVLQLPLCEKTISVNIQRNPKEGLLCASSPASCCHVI

MV4-11 = assay: Cell cycle arrest in human MV4-11 cells increase in accumulation at G0/G1 phase at 0.01 to 0.03 uM after 24 hrs by propidium iodide/RNase staining based flow cytometric analysis
[6] = target: Serine/threonine-protein kinase B-raf (Homo sapiens) (UniProt P15056); assay: Binding affinity to wild-type human partial length BRAF (S429 to E741 residues) expressed in mammalian expression system assessed as remaining unbound target protein level at 1000 nM by Kinomescan method relative to control; how it was run: as §2
HL-60 = assay: Induction of apoptosis in human HL60 cells assessed as decrease in XIAP level up to 3 uM after 2 hrs by immunoblotting analysis; type: functional, cell-based
[7] = target: Dual specificity tyrosine-phosphorylation-regulated kinase 1A (Homo sapiens) (UniProt Q13627); assay: Binding affinity to wild-type human partial length DYRK1A (H129 to S509 residues) expressed in mammalian expression system assessed as remaining unbound target protein level at 1000 nM by Kinomescan method relative to control
How it was run: (§3)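 KINOMEscan binding panel of 468 kinases/mutants. Inhibitor was tested at a single concentration of 1 μM. Binding is reported as percent of control, defined relative to a DMSO control.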

[8] = target: Receptor-type tyrosine-protein kinase FLT3 (Homo sapiens) (UniProt P36888); assay: Binding affinity to wild-type human partial length autoinhibited FLT3 (H564 to Y969 residues) expressed in mammalian expression system assessed as remaining unbound target protein level at 1000 nM by Kinomescan method relative to control
[9] = target: Hepatocyte growth factor receptor (Homo sapiens) (UniProt P08581); assay: Binding affinity to wild-type human partial length MET (D1010 to S1367 residues) expressed in bacterial expression system assessed as remaining unbound target protein level at 1000 nM by Kinomescan method relative to control
[10] = target: Discoidin domain-containing receptor 2 (Homo sapiens) (UniProt Q16832); assay: Binding affinity to wild-type human partial length DDR2 (V555 to E855 residues) expressed in mammalian expression system assessed as remaining unbound target protein level at 1000 nM by Kinomescan method relative to control
[11] = target: Casein kinase I isoform gamma-1 (Homo sapiens) (UniProt Q9HCP0); assay: Binding affinity to wild-type human partial length CSNK1G1 (T15 to S353 residues) expressed in bacterial expression system assessed as remaining unbound target protein level at 1000 nM by Kinomescan method relative to control; how it was run: as §1
Casein kinase I isoform gamma-1 (Homo sapiens), sequence (Q9HCP0 whole entry, looked up, the tested form may be a part, canonical isoform): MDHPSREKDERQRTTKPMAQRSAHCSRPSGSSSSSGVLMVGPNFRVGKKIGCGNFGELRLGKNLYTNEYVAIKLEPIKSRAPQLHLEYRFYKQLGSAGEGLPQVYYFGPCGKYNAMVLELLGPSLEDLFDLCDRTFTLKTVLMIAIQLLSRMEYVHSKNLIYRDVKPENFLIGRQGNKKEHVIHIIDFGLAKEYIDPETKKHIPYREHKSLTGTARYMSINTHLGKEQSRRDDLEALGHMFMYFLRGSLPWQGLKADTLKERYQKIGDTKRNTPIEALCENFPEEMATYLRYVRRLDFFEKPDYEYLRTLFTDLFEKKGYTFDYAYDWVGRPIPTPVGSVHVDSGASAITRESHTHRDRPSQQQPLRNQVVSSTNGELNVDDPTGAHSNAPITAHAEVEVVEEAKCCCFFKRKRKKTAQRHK

[12] = target: Phosphatidylinositol 3-kinase catalytic subunit type 3 (Homo sapiens) (UniProt Q8NEB9); assay: Binding affinity to wild-type human partial length VPS34 (S282 to H879 residues) expressed in mammalian expression system assessed as remaining unbound target protein level at 1000 nM by Kinomescan method relative to control
Phosphatidylinositol 3-kinase catalytic subunit type 3 (Homo sapiens), sequence (Q8NEB9 whole entry, the tested form may be a part): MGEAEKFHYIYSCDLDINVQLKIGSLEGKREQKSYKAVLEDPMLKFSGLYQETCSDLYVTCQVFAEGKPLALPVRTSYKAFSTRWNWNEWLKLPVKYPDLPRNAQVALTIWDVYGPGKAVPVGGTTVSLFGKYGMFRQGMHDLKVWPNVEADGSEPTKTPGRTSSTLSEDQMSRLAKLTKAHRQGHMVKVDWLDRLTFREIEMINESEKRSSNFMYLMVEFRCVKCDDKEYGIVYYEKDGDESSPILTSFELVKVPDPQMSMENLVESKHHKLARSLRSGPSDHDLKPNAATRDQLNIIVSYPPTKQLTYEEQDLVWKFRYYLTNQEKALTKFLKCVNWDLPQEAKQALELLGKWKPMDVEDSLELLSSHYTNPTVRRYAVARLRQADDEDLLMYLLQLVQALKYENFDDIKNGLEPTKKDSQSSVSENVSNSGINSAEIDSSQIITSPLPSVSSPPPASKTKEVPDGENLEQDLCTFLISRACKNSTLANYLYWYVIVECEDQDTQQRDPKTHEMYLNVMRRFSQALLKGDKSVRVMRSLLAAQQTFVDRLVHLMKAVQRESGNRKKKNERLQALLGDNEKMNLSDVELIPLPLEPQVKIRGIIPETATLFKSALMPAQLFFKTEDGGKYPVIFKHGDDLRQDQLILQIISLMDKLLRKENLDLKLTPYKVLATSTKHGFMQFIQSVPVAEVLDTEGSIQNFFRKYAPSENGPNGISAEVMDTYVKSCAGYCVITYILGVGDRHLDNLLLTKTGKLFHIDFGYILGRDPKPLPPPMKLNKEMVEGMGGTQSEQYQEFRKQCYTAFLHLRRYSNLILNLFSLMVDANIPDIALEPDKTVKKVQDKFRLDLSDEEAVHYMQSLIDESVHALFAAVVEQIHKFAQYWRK

SK-N-BE(2)-M17 = assay: Antiproliferative activity against human BE(2)-M17 cells after 72 hrs by Celltiter-Glo assay; type: functional; conditions: SK-N-BE(2)-M17, 72 h
How it was run: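 Cells seeded at 3000/well in 96-well plates, exposed to serially diluted compound for 72 h at 37 °C, 5% CO2. Viability read by CellTiter-Glo luminescence and normalized to DMSO control. GI50 derived from curve fit, mean of three independent measurements. Culture media: DMEM/10% FBS for adherent lines; IMDM for MV4-11 and MEC-1/2; RPMI 1640 for suspension lines and CHL.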

[13] = target: Angiopoietin-1 receptor (Homo sapiens) (UniProt Q02763); assay: Binding affinity to wild-type human partial length TIE2 (N804 to T1112 residues) expressed in bacterial expression system assessed as remaining unbound target protein level at 1000 nM by Kinomescan method relative to control
Angiopoietin-1 receptor (Homo sapiens), sequence (Q02763 whole entry, the tested form may be a part): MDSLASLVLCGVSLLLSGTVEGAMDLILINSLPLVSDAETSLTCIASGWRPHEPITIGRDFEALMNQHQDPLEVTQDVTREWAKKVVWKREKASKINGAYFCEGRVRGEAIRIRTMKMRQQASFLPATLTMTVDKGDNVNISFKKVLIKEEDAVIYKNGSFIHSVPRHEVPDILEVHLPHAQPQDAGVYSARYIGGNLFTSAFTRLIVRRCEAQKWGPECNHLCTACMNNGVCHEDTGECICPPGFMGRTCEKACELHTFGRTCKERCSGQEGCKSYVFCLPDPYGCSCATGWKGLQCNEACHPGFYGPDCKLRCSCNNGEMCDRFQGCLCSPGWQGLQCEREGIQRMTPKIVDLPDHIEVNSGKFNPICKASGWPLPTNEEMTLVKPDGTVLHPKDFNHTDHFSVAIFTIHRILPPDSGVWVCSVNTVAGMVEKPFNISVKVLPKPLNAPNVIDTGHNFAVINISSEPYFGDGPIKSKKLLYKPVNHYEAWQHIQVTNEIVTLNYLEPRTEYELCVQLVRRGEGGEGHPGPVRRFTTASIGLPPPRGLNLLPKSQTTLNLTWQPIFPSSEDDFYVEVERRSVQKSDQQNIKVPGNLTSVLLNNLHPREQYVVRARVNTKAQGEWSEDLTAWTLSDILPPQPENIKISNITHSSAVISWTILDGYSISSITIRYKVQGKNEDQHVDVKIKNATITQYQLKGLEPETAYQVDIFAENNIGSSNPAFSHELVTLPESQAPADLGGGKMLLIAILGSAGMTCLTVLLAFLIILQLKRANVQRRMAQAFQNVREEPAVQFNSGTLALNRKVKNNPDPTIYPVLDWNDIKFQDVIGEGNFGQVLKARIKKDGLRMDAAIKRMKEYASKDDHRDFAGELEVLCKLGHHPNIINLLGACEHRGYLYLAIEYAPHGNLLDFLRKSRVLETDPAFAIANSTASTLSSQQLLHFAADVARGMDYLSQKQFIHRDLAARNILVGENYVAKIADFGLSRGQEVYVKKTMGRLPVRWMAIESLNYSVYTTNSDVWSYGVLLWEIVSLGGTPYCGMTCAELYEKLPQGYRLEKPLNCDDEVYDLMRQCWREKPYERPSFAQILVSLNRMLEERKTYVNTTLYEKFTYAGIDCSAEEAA

[14] = target: Tyrosine-protein kinase Lck (Homo sapiens) (UniProt P06239); assay: Binding affinity to wild-type human partial length LCK (R207 to P509 residues) expressed in bacterial expression system assessed as remaining unbound target protein level at 1000 nM by Kinomescan method relative to control; how it was run: as §3
[15] = target: Fibroblast growth factor receptor 3 (Homo sapiens) (UniProt P22607); assay: Binding affinity to wild-type human partial length FGFR3 (R442 to S771 residues) expressed in bacterial expression system assessed as remaining unbound target protein level at 1000 nM by Kinomescan method relative to control
[16] = target: Serine/threonine-protein kinase DCLK1 (Homo sapiens) (UniProt O15075); assay: Binding affinity to wild-type human partial length DCAMKL1 (L270 to A662 residues) expressed in mammalian expression system assessed as remaining unbound target protein level at 1000 nM by Kinomescan method relative to control
Serine/threonine-protein kinase DCLK1 (Homo sapiens), sequence (O15075 whole entry, the tested form may be a part): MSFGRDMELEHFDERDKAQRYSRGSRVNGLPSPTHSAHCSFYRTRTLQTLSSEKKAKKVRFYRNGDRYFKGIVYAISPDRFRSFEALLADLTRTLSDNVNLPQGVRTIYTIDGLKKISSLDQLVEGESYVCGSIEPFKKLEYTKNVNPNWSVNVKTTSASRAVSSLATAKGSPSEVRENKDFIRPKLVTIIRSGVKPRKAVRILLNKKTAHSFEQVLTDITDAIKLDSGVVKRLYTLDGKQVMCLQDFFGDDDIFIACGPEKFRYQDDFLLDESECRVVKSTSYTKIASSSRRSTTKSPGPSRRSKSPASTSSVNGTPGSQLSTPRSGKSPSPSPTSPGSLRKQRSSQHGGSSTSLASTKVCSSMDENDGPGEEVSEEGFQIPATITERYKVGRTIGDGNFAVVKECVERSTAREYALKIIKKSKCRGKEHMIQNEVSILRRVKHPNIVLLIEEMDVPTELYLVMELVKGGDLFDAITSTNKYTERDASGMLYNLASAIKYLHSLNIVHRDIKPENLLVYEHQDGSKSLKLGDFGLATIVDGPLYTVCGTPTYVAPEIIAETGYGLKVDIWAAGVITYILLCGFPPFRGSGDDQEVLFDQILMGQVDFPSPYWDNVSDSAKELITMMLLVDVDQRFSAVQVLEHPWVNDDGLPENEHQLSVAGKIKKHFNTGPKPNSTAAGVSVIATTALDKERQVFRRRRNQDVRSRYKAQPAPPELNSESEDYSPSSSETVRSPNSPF

[17] = system: Hepatocyte growth factor receptor (Homo sapiens), P08581 [M1250T]; assay: Binding affinity to human partial length MET M1250T mutant (D1010 to S1367 residues) expressed in bacterial expression system assessed as remaining unbound target protein level at 1000 nM by Kinomescan method relative to control
How it was run: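 KINOMEscan competition-binding profiling across the panel of 468 kinases and mutants, with inhibitor tested at 1 μM. Binding is expressed as percent of control, with DMSO as the reference control.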

[18] = target: Serine/threonine-protein kinase ULK1 (Homo sapiens) (UniProt O75385); assay: Binding affinity to wild-type human partial length ULK1 (M1 to T309 residues) expressed in mammalian expression system assessed as remaining unbound target protein level at 1000 nM by Kinomescan method relative to control

COCCN[C@H]1CC[C@H](Nc2cc(-c3csc(NCC4(C#N)CCOCC4)n3)c(Cl)cn2)CC1
Tmax [1]: 1.2 min
Activity [2]: 100%
Activity [3]: 94%
Activity [4]: 100%
Activity [5]: 100%
Activity (MV4-11): Active
Activity [6]: 97%
Activity (HL-60): inactive
Activity [7]: 0.3%
Activity [8]: 100%
Activity [9]: 73%
Activity [10]: 97%
Activity [11]: 93%
Activity [12]: 95%
GI50 (SK-N-BE(2)-M17): 34 nM
Activity [13]: 89%
Activity [14]: 81%
Activity [15]: 89%
Activity [16]: 100%
Activity [17]: 100%
Activity [18]: 100%
